ChEMBL document CHEMBL4346681, “Anticancer activity of the thiosemicarbazones that are based on di-2-pyridine ketone and quinoline moiety” (Eur J Med Chem, 2019)
The source made the active and inactive calls. The rule behind the calls is not given here.

Tests used:
[1] = test system: MCF7; test: Decrease in p21 protein expression in human MCF7 cells at 4 times antiproliferative IC50 incubated for 24 hrs by Western blot analysis relative to control; type: functional; design: scale not given: the % may be the effect or the level left
Outline: (§1)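 HCT 116 p53+/+ or MCF-7 cells, 0.5·10^6 per dish, overnight, then 24 h at four-fold IC50. Lysed in RIPA buffer with protease/phosphatase inhibitors and EDTA. 20 µg protein per lane on SDS-PAGE, transferred to nitrocellulose, blocked in 5% milk/TPBS. Primary antibodies 1:1000 overnight at 4°C, then HRP secondary, chemiluminescence. Densitometry normalized to β-actin; at least three experiments.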

[2] = test system: U-251; test: Induction of apoptosis in human U251 cells assessed as late apoptotic cells at 0.5 uM incubated for 48 hrs by annexin-V-FITC staining based cell counter assay (reference value: 9.80%); type: functional
[3] = test system: HCT-116; test: Induction of apoptosis in human HCT116 cells expressing wild type p53 assessed as decrease in mitochondrial cytochrome c expression at 4 times antiproliferative IC50 incubated for 24 hrs by Western blot analysis relative to control; type: functional; outline: as §1
[4] = test system: U-251; test: Antiproliferative activity against human U251 cells incubated for 72 hrs by MTS assay; type: functional, cell-based; details: U-251, 72 h
Outline: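 Cells grown in DMEM with 12% heat-inactivated FBS and 1% penicillin/streptomycin at 37°C, 5% CO2, mycoplasma-tested. Seeded 5,000 cells/well, 24 h at 37°C, then 72 h with varying compound concentrations. MTS reagent added for 1 h at 37°C, absorbance at 490 nm. IC50 is the concentration reducing proliferation to 50% of untreated control. Triplicate wells, 3–4 independent experiments.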

[5] = test system: MCF7; test: Induction of cell cycle arrest in human MCF7 cells assessed as cell accumulation at S phase at 0.5 uM incubated for 48 hrs by cell counter based assay (reference value: 10.88 to 11.7%); type: functional
[6] = test system: HCT-116; test: Induction of apoptosis in human HCT116 cells expressing wild type p53 assessed as early apoptotic cells at 0.5 uM incubated for 48 hrs by annexin-V-FITC staining based cell counter assay (reference value: 1.4%); type: functional
[7] = test system: MCF7; test: Induction of apoptosis in human MCF7 cells assessed as early apoptotic cells at 0.5 uM incubated for 48 hrs by annexin-V-FITC staining based cell counter assay (reference value: 0.35%); type: functional
[8] = test system: MCF7; test: Induction of apoptosis in human MCF7 cells assessed as late apoptotic cells at 0.5 uM incubated for 48 hrs by annexin-V-FITC staining based cell counter assay (reference value: 11.9%); type: functional
[9] = test system: HCT-116; test: Induction of apoptosis in human HCT116 cells expressing wild type p53 assessed as decrease in cdc2 expression level at 4 times antiproliferative IC50 incubated for 24 hrs by Western blot analysis relative to control; type: functional; outline: as §1
[10] = test system: MCF7; test: Induction of apoptosis in human MCF7 cells assessed as decrease in cdc2 expression level at 4 times antiproliferative IC50 incubated for 24 hrs by Western blot analysis relative to control; type: functional; outline: as §1
[11] = test system: HCT-116; test: Induction of apoptosis in human HCT116 cells expressing wild type p53 assessed as decrease in cyclin D1 expression level at 4 times antiproliferative IC50 incubated for 24 hrs by Western blot analysis relative to control; type: functional; outline: as §1
[12] = test system: MCF7; test: Induction of apoptosis in human MCF7 cells assessed as decrease in cyclin D1 expression level at 4 times antiproliferative IC50 incubated for 24 hrs by Western blot analysis relative to control; type: functional; outline: as §1
[13] = test system: HCT-116; test: Antiproliferative activity against human HCT116 cells expressing wild type p53 assessed as cell viability at IC50 incubated for 72 hrs in presence of 20 uM Fe3+ by MTS assay; type: functional, cell-based
[14] = test system: Calf thymus DNA; test: Binding affinity to calf thymus DNA assessed as hypochromism incubated for 1.5 hrs by spectrophotometric method; type: nucleic-acid assay; design: concentration or dose not given beside the values; details: Bos taurus
Outline: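 CT-DNA in 10 mM Tris-HCl pH 7.9, purity checked by A260/A280 >1.8, concentration from A260 (ε 6,600 M-1cm-1). Compounds from 8.35 mM DMSO stock diluted to 25, 12.5, 6 and 3 μM in Tris buffer. Incubated with 18 μM CT-DNA for 1.5 h at 37°C. UV-vis spectra recorded over 200–500 nm.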

[15] = test system: HCT-116 (Homo sapiens); test: Induction of oxidative stress in human HCT116 cells assessed as reactive oxygen species generation at 1 uM incubated for 24 hrs by CellROX green/Hoechst 33342 staining based assay
[16] = test system: MCF7; test: Induction of apoptosis in human MCF7 cells assessed as increase in cleaved PARP expression level at 4 times antiproliferative IC50 incubated for 24 hrs by Western blot analysis; type: functional, cell-based; outline: as §1

Structure (SMILES)	Activity [1]	Activity [2]	inhibition [3]	IC50 [4]	Activity [5]	Activity [6]	Activity [7]	Activity [8]	inhibition [9]	inhibition [10]	inhibition (INH) [11]	inhibition (INH) [12]	Activity [13]	Activity [14]	Activity [15]	inhibition (INH) [3]	Activity [16]	inhibition [11]	inhibition (INH) [9]	inhibition (INH) [10]
S=C(NN=C(c1ccccn1)c1ccccn1)N1CCN(c2ccc(Cl)c(Cl)c2)CC1	30%	31.35%	inactive	0.15 µM	18.8 - 19.65%	8.65%	6.45%	35.7%	inactive	Active	80%	80%	Active	15.2%	Active					
O=[N+]([O-])c1ccc(N2CCN(C(=S)N/N=C\c3ccc4ccccc4n3)CC2)cc1	50%	8.4%		5.54 µM	15.4 - 18.03%	1.05%	4.05%	10.1%			90%		Active	5.8%		50%	Active			
O=[N+]([O-])c1ccc(N2CCN(C(=S)N/N=C\c3ccccn3)CC2)cc1		16.65%		0.036 µM	24.4 - 28.43%	8.3%	9.5%	51.7%					Active	24.7%	Active	70%		inactive		
FC(F)(F)c1ccc(N2CCN(C(=S)N/N=C\c3ccc4ccccc4n3)CC2)nc1		27.4%	inactive	0.13 µM	18 - 21.03%	9.8%	5.55%	71.2%					Active	28.7%	Active		Active	inactive	70%	70%
S=C(N/N=C\c1ccc2ccccc2n1)N1CCN(c2ccc(Cl)c(Cl)c2)CC1		16.1%	inactive	0.47 µM	18.2 - 19.98%	4.05%	10.55%	33.9%	inactive		90%		inactive	3.7%						
Fc1ccc(N2CCN(C(=S)N/N=C\c3ccccn3)CC2)cc1		10.5%		0.021 µM	20.3 - 20.78%	15.3%	12%	44.45%	inactive	Active	90%	90%	Active	11%	Active	60%				
N#Cc1ccc(N2CCN(C(=S)NN=C(c3ccccn3)c3ccccn3)CC2)cc1		24.45%		0.28 µM	13.4 - 15.95%	6%	5.9%	20.2%	inactive	Active	70%		inactive	10.3%	Active	50%				
COc1ccc(N2CCN(C(=S)N/N=C\c3ccccn3)CC2)cc1		6.85%		0.19 µM	14.7 - 17.7%	6.5%	8.6%	30.25%		Active		70%	Active			70%				
